Results as given in ChEMBL document CHEMBL5537124, “Unexpected rearrangement of ivermectin in the synthesis of new derivatives with trypanocidal and antiplasmodial activities” (Eur J Med Chem, 2024).

Tests used:
[1] = system: Trypanosoma brucei brucei; test: Trypanocidal activity against Trypanosoma brucei brucei 221a assessed as parasite growth inhibition measured after 24 hrs by resazurin dye based microplate reader analysis; format: functional
In short: (§1)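 Seeded at 1 × 10^4 mL-1 (T. b. brucei) or 5 × 10^4 mL-1 (HL-60) in Baltz medium with 16.7 % bovine serum and 0.9 % DMSO. Test compounds given as tenfold dilutions from 100 μM to 1 nM. Incubated at 37 °C, 5 % CO2. Resazurin added after 24 h, then a further 48 h. Absorbance read at 570/630 nm. GI50 obtained by linear interpolation; mean ± SD of three independent experiments.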

[2] = Selectivity index, ratio of GI50 for human HL-60 cells to GI50 for Trypanosoma brucei brucei 221a; format: toxicity; conditions: for selectivity ratio: HL-60 cells versus Trypanosoma brucei brucei 221a, read-out: RatioGI50
In short: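 Ratio of GI50 for HL-60 to GI50 for T. b. brucei, both from the resazurin growth assay.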

Huh-7 = test: Cytotoxicity against human Huh-7 cells infected with luciferase-expressing Plasmodium berghei assessed as effect on cell confluency pretreated for 1 hr followed by parasite infection and measured 46 hrs post infection by alamar blue staining based analysis; format: toxicity; conditions: huh-7, 47 h
In short: (§2)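 Huh7 hepatoma cells in RPMI-1640 with 10 % FCS, seeded at 1 × 10^4 per well and left overnight. Seven compound concentrations, serially diluted from 10 mM DMSO stocks, applied 1 h before infection; DMSO vehicle control. PbGFP-Luciferase sporozoites from An. stephensi salivary glands added 1:1, plates spun 1800 × g for 5 min. Confluency by AlamarBlue at 46 hpi; parasite load by firefly luciferase at 48 hpi. IC50 from nonlinear regression.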

Plasmodium berghei = test: Antiplasmodial activity against luciferase-expressing Plasmodium berghei infected in human Huh-7 cells assessed as reduction in parasitic load pretreated for 1 hr with cells followed by parasite infection and measured 48 hrs post infection by firefly luciferase assay; format: functional, organism-based; in short: as §2
Trypanosoma cruzi = test: Antitrypanosomal activity against trypomastigote form of Trypanosoma cruzi Dm28c expressing beta-galactosidase using chlorophenol red beta-D-galactopyranoside as enzyme substrate measured after 24 hrs by colorimetric analysis; format: functional, organism-based
HL-60 = test: Cytotoxicity against human HL-60 cells assessed as cell growth inhibition measured after 24 hrs by resazurin dye based microplate reader analysis; format: toxicity; conditions: hl-60, 24 h; in short: as §1

## CC[C@H](C)[C@H]1O[C@]2(CC[C@@H]1C)C[C@@H]1C[C@@H](C/C=C(\C)[C@H](NC(=O)c3ccccc3)[C@@H](C)/C=C/C=C3\CO[C@@H]4[C@H](O)C(C)=C[C@@H](C(=O)O1)[C@]34O)O2
[1]
  GI50: 8.6 µM
[2]
  selectivity ratio: 3.6

## CC[C@H](C)[C@H]1O[C@]2(CC[C@@H]1C)C[C@@H]1C[C@@H](C/C=C(\C)[C@H](NC(=O)C(C)C)[C@@H](C)/C=C/C=C3\CO[C@@H]4[C@H](O)C(C)=C[C@@H](C(=O)O1)[C@]34O)O2
[1]
  GI50: 10.2 µM
[2]
  selectivity ratio: 3.3

## CC[C@H](C)[C@H]1O[C@]2(CC[C@@H]1C)C[C@@H]1C[C@@H](C/C=C(\C)[C@H](NC(=O)c3ccc(OC)c(OC)c3)[C@@H](C)/C=C/C=C3\CO[C@@H]4[C@H](O)[C@](C)(O)C=C(C(=O)O1)[C@]34O)O2
[1]
  GI50: 5 µM
[2]
  selectivity ratio: 6.4

## CC[C@H](C)[C@H]1O[C@]2(CC[C@@H]1C)C[C@@H]1C[C@@H](C/C=C(\C)[C@H](NC(=O)COC)[C@@H](C)/C=C/C=C3\CO[C@@H]4[C@H](O)C(C)=C[C@@H](C(=O)O1)[C@]34O)O2
[1]
  GI50: 14.4 µM
[2]
  selectivity ratio: 2.3

## CC[C@H](C)[C@H]1O[C@]2(CC[C@@H]1C)C[C@@H]1C[C@@H](C/C=C(\C)[C@H](NC(=O)CCl)[C@@H](C)/C=C/C=C3\CO[C@@H]4[C@H](O)C(C)=C[C@@H](C(=O)O1)[C@]34O)O2
[1]
  GI50: 0.063 µM
[2]
  selectivity ratio: 47.6

## CC[n+]1c(-c2ccccc2)c2cc(N)ccc2c2ccc(N)cc21 [HOMIDIUM BROMIDE]
[1]
  GI50: 0.086 µM
[2]
  selectivity ratio: 67.4

## CC[C@H](C)[C@H]1O[C@]2(CC[C@@H]1C)C[C@@H]1C[C@@H](C/C=C(\C)[C@H](NC(=O)CCl)[C@@H](C)/C=C/C=C3\CO[C@@H]4[C@H](O)[C@](C)(O)C=C(C(=O)O1)[C@]34O)O2
[1]
  GI50: 0.064 µM
[2]
  selectivity ratio: 67.2

## CCC(=O)N[C@H]1/C(C)=C/C[C@@H]2C[C@@H](C[C@]3(CC[C@H](C)[C@@H]([C@@H](C)CC)O3)O2)OC(=O)[C@@H]2C=C(C)[C@@H](O)[C@H]3OC/C(=C\C=C\[C@@H]1C)[C@]32O
[1]
  GI50: 7.4 µM
[2]
  selectivity ratio: 4.3

## CC[C@H](C)[C@H]1O[C@]2(CC[C@@H]1C)C[C@@H]1C[C@@H](C/C=C(\C)[C@@H](O)[C@@H](C)/C=C/C=C3\CO[C@@H]4[C@H](O)[C@](C)(O)C=C(C(=O)O1)[C@]34O)O2
[1]
  GI50: 12.1 µM
Huh-7
  Activity: Non-Toxic
[2]
  selectivity ratio: 2.6
Plasmodium berghei; Plasmodium berghei, Huh-7
  IC50: 2.85 µM

## CC[C@H](C)[C@H]1O[C@]2(CC[C@@H]1C)C[C@@H]1C[C@@H](C/C=C(\C)[C@@H](O[C@H]3C[C@H](OC)[C@@H](O[C@H]4C[C@H](OC)[C@@H](O)[C@H](C)O4)[C@H](C)O3)[C@@H](C)/C=C/C=C3\CO[C@@H]4[C@H](O)[C@](C)(O)C=C(C(=O)O1)[C@]34O)O2
[1]
  GI50: 20 µM
Huh-7
  Activity: Non-Toxic
[2]
  selectivity ratio: 1.6
Plasmodium berghei; Plasmodium berghei, Huh-7
  IC50: 4.72 µM

## CC[C@H](C)[C@H]1O[C@]2(CC[C@@H]1C)C[C@@H]1C[C@@H](C/C=C(\C)[C@H](NC(=O)c3ccc(OC)c(OC)c3)[C@@H](C)/C=C/C=C3\CO[C@@H]4[C@H](O)C(C)=C[C@@H](C(=O)O1)[C@]34O)O2
[1]
  GI50: 5.8 µM
[2]
  selectivity ratio: 5.6

## CCCCCCCCCC(=O)N[C@H]1/C(C)=C/C[C@@H]2C[C@@H](C[C@]3(CC[C@H](C)[C@@H]([C@@H](C)CC)O3)O2)OC(=O)[C@@H]2C=C(C)[C@@H](O)[C@H]3OC/C(=C\C=C\[C@@H]1C)[C@]32O
[1]
  GI50: 9.3 µM
[2]
  selectivity ratio: 3.2

## CC[C@H](C)[C@H]1O[C@]2(CC[C@@H]1C)C[C@@H]1C[C@@H](C/C=C(\C)[C@H](NC(C)=O)[C@@H](C)/C=C/C=C3\CO[C@@H]4[C@H](O)C(C)=C[C@@H](C(=O)O1)[C@]34O)O2
[1]
  GI50: 5.5 µM
Huh-7
  Activity: Non-Toxic
[2]
  selectivity ratio: 5.8
Plasmodium berghei; Plasmodium berghei, Huh-7
  IC50: 1.52 µM

## IVERMECTIN [listing 1 of 2 here]
[1]
  GI50: 14.6 µM

## CCC(=O)N[C@H]1/C(C)=C/C[C@@H]2C[C@@H](C[C@]3(CC[C@H](C)[C@@H]([C@@H](C)CC)O3)O2)OC(=O)C2=C[C@@](C)(O)[C@@H](O)[C@H]3OC/C(=C\C=C\[C@@H]1C)[C@@]23O
[1]
  GI50: 8.1 µM
[2]
  selectivity ratio: 4.3

## Cc1ccc(C(=O)Nc2ccc(S(=O)(=O)O)c3cc(S(=O)(=O)O)cc(S(=O)(=O)O)c23)cc1NC(=O)c1cccc(NC(=O)Nc2cccc(C(=O)Nc3cc(C(=O)Nc4ccc(S(=O)(=O)O)c5cc(S(=O)(=O)O)cc(S(=O)(=O)O)c45)ccc3C)c2)c1 [SURAMIN]
[1]
  GI50: 0.036 µM
[2]
  selectivity ratio: > 2780

## CC[C@H](C)[C@H]1O[C@]2(CC[C@@H]1C)C[C@@H]1C[C@@H](C/C=C(\C)[C@H](NC(=O)COC)[C@@H](C)/C=C/C=C3\CO[C@@H]4[C@H](O)[C@](C)(O)C=C(C(=O)O1)[C@]34O)O2
[1]
  GI50: 18.2 µM
[2]
  selectivity ratio: 1.8

## CC[C@H](C)[C@H]1O[C@]2(CC[C@@H]1C)C[C@@H]1C[C@@H](C/C=C(\C)[C@H](NC(=O)C34CC5CC(CC(C5)C3)C4)[C@@H](C)/C=C/C=C3\CO[C@@H]4[C@H](O)C(C)=C[C@@H](C(=O)O1)[C@]34O)O2
[1]
  GI50: 19.1 µM
[2]
  selectivity ratio: 1.6

## CC[C@H](C)[C@H]1O[C@]2(CC[C@@H]1C)C[C@@H]1C[C@@H](C/C=C(\C)[C@H](NC(=O)c3ccc(OC)c(O)c3)[C@@H](C)/C=C/C=C3\CO[C@@H]4[C@H](O)[C@](C)(O)C=C(C(=O)O1)[C@]34O)O2
[1]
  GI50: 4.1 µM
[2]
  selectivity ratio: 8

## CC[C@H](C)[C@H]1O[C@]2(CC[C@@H]1C)C[C@@H]1C[C@@H](C/C=C(\C)[C@H](NC(=O)c3ccco3)[C@@H](C)/C=C/C=C3\CO[C@@H]4[C@H](O)C(C)=C[C@@H](C(=O)O1)[C@]34O)O2
[1]
  GI50: 10.2 µM
[2]
  selectivity ratio: 3.1

## CC[C@H](C)[C@H]1O[C@]2(CC[C@@H]1C)C[C@@H]1C[C@@H](C/C=C(\C)[C@H](NC(=O)c3ccco3)[C@@H](C)/C=C/C=C3\CO[C@@H]4[C@H](O)[C@](C)(O)C=C(C(=O)O1)[C@]34O)O2
[1]
  GI50: 4.7 µM
[2]
  selectivity ratio: 7

## IVERMECTIN [listing 2 of 2 here]
Huh-7
  Activity: Non-Toxic
Trypanosoma cruzi
  EC50: 10.4 µM
[2]
  RatioGI50: 2.1
Plasmodium berghei; huh-7
  IC50: 0.911 µM
HL-60
  GI50: 31.3 µM

## CC[C@H](C)[C@H]1O[C@]2(CC[C@@H]1C)C[C@@H]1C[C@@H](C/C=C(\C)[C@H](NC(=O)c3ccccc3)[C@@H](C)/C=C/C=C3\CO[C@@H]4[C@H](O)[C@](C)(O)C=C(C(=O)O1)[C@]34O)O2
[1]
  GI50: 4.3 µM
[2]
  selectivity ratio: 7

## CCCCCCCCCC(=O)N[C@H]1/C(C)=C/C[C@@H]2C[C@@H](C[C@]3(CC[C@H](C)[C@@H]([C@@H](C)CC)O3)O2)OC(=O)C2=C[C@@](C)(O)[C@@H](O)[C@H]3OC/C(=C\C=C\[C@@H]1C)[C@@]23O
[1]
  GI50: 4.1 µM
[2]
  selectivity ratio: 7.8

## CC[C@H](C)[C@H]1O[C@]2(CC[C@@H]1C)C[C@@H]1C[C@@H](C/C=C(\C)[C@@H](O)[C@@H](C)/C=C/C=C3\CO[C@@H]4[C@H](O)C(C)=C[C@@H](C(=O)O1)[C@]34O)O2 [IVM AGLYCONE]
[1]
  GI50: 6.1 µM
Huh-7
  Activity: Non-Toxic
[2]
  selectivity ratio: 5.8
Plasmodium berghei; Plasmodium berghei, Huh-7
  IC50: 5.45 µM

## CC[C@H](C)[C@H]1O[C@]2(CC[C@@H]1C)C[C@@H]1C[C@@H](C/C=C(\C)[C@H](NC(=O)C34CC5CC(CC(C5)C3)C4)[C@@H](C)/C=C/C=C3\CO[C@@H]4[C@H](O)[C@](C)(O)C=C(C(=O)O1)[C@]34O)O2
[1]
  GI50: 3 µM
[2]
  selectivity ratio: 10.3

## CC[C@H](C)[C@H]1O[C@]2(CC[C@@H]1C)C[C@@H]1C[C@@H](C/C=C(\C)[C@H](NC(=O)C(C)C)[C@@H](C)/C=C/C=C3\CO[C@@H]4[C@H](O)[C@](C)(O)C=C(C(=O)O1)[C@]34O)O2
[1]
  GI50: 6.6 µM
[2]
  selectivity ratio: 5.1

## CC[C@H](C)[C@H]1O[C@]2(CC[C@@H]1C)C[C@@H]1C[C@@H](C/C=C(\C)[C@H](NC(=O)c3ccc(OC)c(O)c3)[C@@H](C)/C=C/C=C3\CO[C@@H]4[C@H](O)C(C)=C[C@@H](C(=O)O1)[C@]34O)O2
[1]
  GI50: 3.9 µM
[2]
  selectivity ratio: 8.2

## CC[C@H](C)[C@H]1O[C@]2(CC[C@@H]1C)C[C@@H]1C[C@@H](C/C=C(\C)[C@H](NC(C)=O)[C@@H](C)/C=C/C=C3\CO[C@@H]4[C@H](O)[C@](C)(O)C=C(C(=O)O1)[C@]34O)O2
[1]
  GI50: 7.5 µM
Huh-7
  Activity: Non-Toxic
[2]
  selectivity ratio: 4.5
Plasmodium berghei; Plasmodium berghei, Huh-7
  IC50: 0.379 µM
